Data reported in ChEMBL document CHEMBL3232927 (J Med Chem, 2014).
pIC50: −log10 of the molar value.

Assays:
[1] = Retention time of the compound up to by LC/MS analysis; type: physicochemical
Procedure, shortened: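 Reversed-phase LC/MS on a C18 (ODS) column, 5 μm, 4.6 × 150 mm, flow 1 mL/min. Gradient from 56/44 to 98/2 methanol/water containing 15 mM NH4OAc over 15 min, then a final hold.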

MDA-MB-231 = assay: Cytotoxicity against human MDA-MB-231 cells after 72 hrs by MTT assay; type: functional, cell-based; conditions: MDA-MB-231, 72 h
Procedure, shortened: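 MDA-MB-231 cells grown in MEM with 10% FBS and 1% pen/strep at 37 °C, seeded at 8000 cells/well in MEM with 5% FBS. 10 mM DMSO stocks were serially diluted in MEM/5% FBS: 1–10 000 nM for PTX-silicates, 0.1–1000 for DTX-silicates. Exposure 72 h, then MTT added and absorbance at 490 nm read at 60 min. IC50 from nonlinear regression of log concentration vs response; median of the IC50 distribution within the 95% confidence interval.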

[2] = Half life of the compound at C2 position in acetone-d6/D2O/CF3CO2H at 0.01 M by NMR spectroscopy analysis; type: physicochemical
Procedure, shortened: (§1)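 Silicates dissolved in acetone/water 10:1 (v/v) containing 1% TFA (measured pH 1.2) at ambient temperature. Silicate ester cleavage followed over time by NMR spectroscopy.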

[3] = Half life of the compound at C7 position in acetone-d6/D2O/CF3CO2H at 0.01 M by NMR spectroscopy analysis; type: physicochemical; procedure, shortened: as §1

Compound	Retention_time [1]	pIC50 (MDA-MB-231)	t1/2 [2]	t1/2 [3]
CCO[Si](OCC)(OCC)O[C@@H](C(=O)O[C@H]1C[C@@]2(O)[C@@H](OC(=O)c3ccccc3)[C@@H]3[C@]4(OC(C)=O)CO[C@@H]4C[C@H](O)[C@@]3(C)C(=O)[C@H](OC(C)=O)C(=C1C)C2(C)C)[C@@H](NC(=O)c1ccccc1)c1ccccc1	13.8 min	8.08	0.0617 h	–
CCCCCCCCO[Si](OCCCCCCCC)(OCCCCCCCC)O[C@@H](C(=O)O[C@H]1C[C@@]2(O)[C@@H](OC(=O)c3ccccc3)[C@@H]3[C@]4(OC(C)=O)CO[C@@H]4C[C@H](O)[C@@]3(C)C(=O)[C@H](OC(C)=O)C(=C1C)C2(C)C)[C@@H](NC(=O)c1ccccc1)c1ccccc1	22.1 min	8.15	0.2 h	–
CC(=O)O[C@H]1C(=O)[C@@]2(C)[C@H]([C@H](OC(=O)c3ccccc3)[C@]3(O)C[C@H](OC(=O)[C@H](O[Si](OC(C)C)(OC(C)C)OC(C)C)[C@@H](NC(=O)c4ccccc4)c4ccccc4)C(C)=C1C3(C)C)[C@]1(OC(C)=O)CO[C@@H]1C[C@@H]2O	15.4 min	8.38	2 h	–
CC(=O)O[C@H]1C(=O)[C@@]2(C)[C@H]([C@H](OC(=O)c3ccccc3)[C@]3(O)C[C@H](OC(=O)[C@H](O[Si](OC4CC(C)CCC4C(C)C)(OC4CC(C)CCC4C(C)C)OC4CC(C)CCC4C(C)C)[C@@H](NC(=O)c4ccccc4)c4ccccc4)C(C)=C1C3(C)C)[C@]1(OC(C)=O)CO[C@@H]1C[C@@H]2O (stereo partly specified)	24.5 min	6.23	1150 h	–
CCO[Si](O[C@@H](C(=O)O[C@H]1C[C@@]2(O)[C@@H](OC(=O)c3ccccc3)[C@@H]3[C@]4(OC(C)=O)CO[C@@H]4C[C@H](O)[C@@]3(C)C(=O)[C@H](OC(C)=O)C(=C1C)C2(C)C)[C@@H](NC(=O)c1ccccc1)c1ccccc1)(OC(C)(C)C)OC(C)(C)C	16.1 min	6.59	200 h	–
CC[Si](CC)(CC)O[C@@H](C(=O)O[C@H]1C[C@@]2(O)[C@@H](OC(=O)c3ccccc3)[C@@H]3[C@]4(OC(C)=O)CO[C@@H]4C[C@H](O)[C@@]3(C)C(=O)[C@H](OC(C)=O)C(=C1C)C2(C)C)[C@@H](NC(=O)c1ccccc1)c1ccccc1	15.4 min	6.66	–	–
CCO[Si](OCC)(OCC)O[C@H]1C[C@H]2OC[C@@]2(OC(C)=O)[C@H]2[C@H](OC(=O)c3ccccc3)[C@]3(O)C[C@H](OC(=O)[C@H](O[Si](OCC)(OCC)OCC)[C@@H](NC(=O)c4ccccc4)c4ccccc4)C(C)=C([C@@H](OC(C)=O)C(=O)[C@]12C)C3(C)C	16.6 min	7.92	0.0767 h	0.55 h
CCCCCCCCO[Si](OCCCCCCCC)(OCCCCCCCC)O[C@H]1C[C@H]2OC[C@@]2(OC(C)=O)[C@H]2[C@H](OC(=O)c3ccccc3)[C@]3(O)C[C@H](OC(=O)[C@H](O[Si](OCCCCCCCC)(OCCCCCCCC)OCCCCCCCC)[C@@H](NC(=O)c4ccccc4)c4ccccc4)C(C)=C([C@@H](OC(C)=O)C(=O)[C@]12C)C3(C)C	–	6.55	0.3 h	3.33 h
CC(=O)O[C@H]1C(=O)[C@]2(C)[C@@H](O[Si](OC(C)C)(OC(C)C)OC(C)C)C[C@H]3OC[C@@]3(OC(C)=O)[C@H]2[C@H](OC(=O)c2ccccc2)[C@]2(O)C[C@H](OC(=O)[C@H](O[Si](OC(C)C)(OC(C)C)OC(C)C)[C@@H](NC(=O)c3ccccc3)c3ccccc3)C(C)=C1C2(C)C	18.9 min	5.80	2.17 h	25 h
CCO[Si](OCC)(OCC)O[C@H]1C[C@H]2OC[C@@]2(OC(C)=O)[C@H]2[C@H](OC(=O)c3ccccc3)[C@]3(O)C[C@H](OC(=O)[C@H](O)[C@@H](NC(=O)c4ccccc4)c4ccccc4)C(C)=C([C@@H](OC(C)=O)C(=O)[C@]12C)C3(C)C	14.6 min	7.74	–	0.5 h
CCCCCCCCO[Si](OCCCCCCCC)(OCCCCCCCC)O[C@H]1C[C@H]2OC[C@@]2(OC(C)=O)[C@H]2[C@H](OC(=O)c3ccccc3)[C@]3(O)C[C@H](OC(=O)[C@H](O)[C@@H](NC(=O)c4ccccc4)c4ccccc4)C(C)=C([C@@H](OC(C)=O)C(=O)[C@]12C)C3(C)C	24.6 min	6.54	–	2.5 h
CC(=O)O[C@H]1C(=O)[C@]2(C)[C@@H](O[Si](OC(C)C)(OC(C)C)OC(C)C)C[C@H]3OC[C@@]3(OC(C)=O)[C@H]2[C@H](OC(=O)c2ccccc2)[C@]2(O)C[C@H](OC(=O)[C@H](O)[C@@H](NC(=O)c3ccccc3)c3ccccc3)C(C)=C1C2(C)C	16.4 min	6.59	–	28.33 h
CCO[Si](OCC)(OCC)O[C@@H](C(=O)O[C@H]1C[C@@]2(O)[C@@H](OC(=O)c3ccccc3)[C@@H]3[C@]4(OC(C)=O)CO[C@@H]4C[C@H](O)[C@@]3(C)C(=O)[C@H](O)C(=C1C)C2(C)C)[C@@H](NC(=O)OC(C)(C)C)c1ccccc1	14.1 min	8.60	0.183 h	–
CC(=O)O[C@@]12CO[C@@H]1C[C@H](O)[C@@]1(C)C(=O)[C@H](O)C3=C(C)[C@@H](OC(=O)[C@H](O[Si](OC(C)C)(OC(C)C)OC(C)C)[C@@H](NC(=O)OC(C)(C)C)c4ccccc4)C[C@@](O)([C@@H](OC(=O)c4ccccc4)[C@H]21)C3(C)C	15.9 min	9.70	4.33 h	–
CCO[Si](O[C@@H](C(=O)O[C@H]1C[C@@]2(O)[C@@H](OC(=O)c3ccccc3)[C@@H]3[C@]4(OC(C)=O)CO[C@@H]4C[C@H](O)[C@@]3(C)C(=O)[C@H](O)C(=C1C)C2(C)C)[C@@H](NC(=O)OC(C)(C)C)c1ccccc1)(OC(C)(C)C)OC(C)(C)C	16.4 min	6.37	226.67 h	–
CC(=O)O[C@H]1C(=O)[C@@]2(C)[C@H]([C@H](OC(=O)c3ccccc3)[C@]3(O)C[C@H](OC(=O)[C@H](O[Si](OC(C)=O)(OC(C)(C)C)OC(C)(C)C)[C@@H](NC(=O)c4ccccc4)c4ccccc4)C(C)=C1C3(C)C)[C@]1(OC(C)=O)CO[C@@H]1C[C@@H]2O	–	–	0.583 h	–
CC(=O)O[C@@]12CO[C@@H]1C[C@H](O)[C@@]1(C)C(=O)[C@H](O)C3=C(C)[C@@H](OC(=O)[C@H](O)[C@@H](NC(=O)OC(C)(C)C)c4ccccc4)C[C@@](O)([C@@H](OC(=O)c4ccccc4)[C@H]21)C3(C)C.O.O.O [DOCETAXEL]	10.9 min	9.00	–	–
CC(=O)O[C@H]1C(=O)[C@@]2(C)[C@H]([C@H](OC(=O)c3ccccc3)[C@]3(O)C[C@H](OC(=O)[C@H](O)[C@@H](NC(=O)c4ccccc4)c4ccccc4)C(C)=C1C3(C)C)[C@]1(OC(C)=O)CO[C@@H]1C[C@@H]2O [PACLITAXEL]	10.5 min	8.25	–	–
